What was measured:
[1] = Stability of the compound assessed as microsomal leucine aminopeptidase (unknown origin)-mediated liberation of sarcosine, arginine and valine after 2 hrs by TLC analysis; assay type: ADME, Homo sapiens
In short: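 Peptide (2 mg) in 0.4 mL of 0.5 mol Tris, pH 8.5, plus 0.1 mL of 0.025 mol MnCl2, was incubated at 37 °C with 0.2 mg of microsomal leucine aminopeptidase (25 units/1.83 mg). Acetic acid was added and the mixture lyophilized. Liberated amino acids were detected by TLC and amino acid analysis.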

Rattus norvegicus [2] = species: Rattus norvegicus; assay: Effect on pressor activity in vagotomized and ganglion-blocked rat assessed as duration of action; assay type: functional
In short: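 Single-injection pressor test in vagotomized, ganglion-blocked rats. Duration of action runs from peptide injection until blood pressure returns to control values.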

Rattus norvegicus [3] = species: Rattus norvegicus; assay: Effect on pressor activity in vagotomized and ganglion-blocked rat relative to angiotensin 2; assay type: functional
In short: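 Pressor response was measured in vagotomized, ganglion-blocked rats by the single-injection procedure. Activity is expressed as a percentage of the pressor activity of angiotensin II, with n injections per value.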

Rattus norvegicus [4] = species: Rattus norvegicus; assay: Effect on pressor activity in vagotomized and ganglion-blocked rat assessed as duration of action relative to angiotensin 2; assay type: functional
In short: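 Vagotomized, ganglion-blocked rats received single injections. Duration of action, timed from injection until blood pressure returns to control levels, is compared against an equipressor dose of angiotensin II given by the same procedure.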

[5] = Stability of the compound assessed as beef pancreas alpha-chymotrypsin-mediated drug degradation up to 3 hrs by TLC analysis; assay type: ADME, Bos taurus; settings: cattle, isolated protein
In short: (§1)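 Peptide (5 mg) in 0.5 mL of 0.1 mol ammonium acetate buffer, pH 7.5, was incubated at 37 °C with 0.4 mg of thrice-crystallized bovine pancreatic α-chymotrypsin suspended in buffer. The reaction was stopped with acetic acid, the mixture lyophilized, and fragments checked by TLC on cellulose in suitable solvents.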

[6] = Stability of the compound assessed as microsomal leucine aminopeptidase (unknown origin)-mediated liberation of aspartic acid from position 1 after 5 mins by TLC analysis
[7] = Stability of the compound assessed as beef pancreas alpha-chymotrypsin-mediated drug degradation into 2 tetrapeptides after 15 to 20 mins by TLC analysis; assay type: ADME, Bos taurus; settings: cattle, isolated protein; in short: as §1

Row | SMILES | Stability [1] | Time (Rattus norvegicus [2]) | Activity (Rattus norvegicus [3]) | Time (Rattus norvegicus [4]) | Stability [5] | Stability [6] | Stability [7]
1 | CC[C@H](C)[C@H](NC(=O)[C@H](Cc1ccc(O)cc1)NC(=O)[C@@H](NC(=O)[C@H](CCCNC(=N)N)NC(=O)CNC)C(C)C)C(=O)N[C@@H](Cc1cnc[nH]1)C(=O)N1CCC[C@H]1C(=O)N[C@@H](Cc1ccccc1)C(=O)O | Stable |  |  |  |  |  | 
2 | CC[C@H](C)[C@H](NC(=O)C[C@H](Cc1ccc(O)cc1)NC(=O)[C@@H](NC(=O)[C@H](CCCNC(=N)N)NC(=O)CNC)C(C)C)C(=O)N[C@@H](Cc1cnc[nH]1)C(=O)N1CCC[C@H]1C(=O)N[C@@H](Cc1ccccc1)C(=O)O | Stable | 5.5 min | 1.98% | 5.2 min | Stable |  | 
3 | CC[C@H](C)[C@@H](CC(=O)N[C@@H](Cc1cnc[nH]1)C(=O)N1CCC[C@H]1C(=O)N[C@@H](Cc1ccccc1)C(=O)O)NC(=O)[C@H](Cc1ccc(O)cc1)NC(=O)[C@@H](NC(=O)[C@H](CCCNC(=N)N)NC(=O)[C@@H](N)CC(=O)O)C(C)C |  | 6.7 min | 2.82% | 6.3 min | Stable | Unstable | 
4 | CC[C@H](C)[C@@H](CC(=O)N[C@@H](Cc1cnc[nH]1)C(=O)N1CCC[C@H]1C(=O)N[C@@H](Cc1ccccc1)C(=O)O)NC(=O)[C@H](Cc1ccc(O)cc1)NC(=O)[C@@H](NC(=O)[C@H](CCCNC(=N)N)NC(=O)CNC)C(C)C | Stable | 4.7 min | 29.2% | 5.3 min | Stable |  | 
5 | CC[C@H](C)[C@H](NC(=O)[C@H](Cc1ccc(O)cc1)NC(=O)[C@@H](NC(=O)[C@H](CCCNC(=N)N)NC(=O)[C@@H](N)CC(=O)O)C(C)C)C(=O)N[C@@H](Cc1cnc[nH]1)C(=O)N1CCC[C@H]1C(=O)N[C@@H](Cc1ccccc1)C(=O)O [ANGIOTENSIN II] |  |  |  |  |  | Unstable | Unstable
